In brackets after ≈: the same amount, converted by molar mass.
Columns and labels:
[1] = system: Enterobacter cloacae; experiment: Minimum inhibitory concentration in vitro against Enterobacter cloacae MA 2646; assay type: functional
[2] = system: Escherichia coli; experiment: Antibacterial activity against Escherichia coli Vogel after oral administration in mouse; assay type: functional; details: Escherichia coli, po; read-out: PD50
[3] = system: Providencia rettgeri; experiment: Minimum inhibitory concentration was evaluated in vitro against Providencia rettgeri M1771; assay type: functional
In short: (§1)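 Standard microtitration broth assay against a panel of 10 Gram-positive and Gram-negative organisms. MIC read in µg/mL and averaged over multiple experiments.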

[4] = system: Streptococcus pyogenes; experiment: Compounds were evaluated in vivo for antibacterial activity for mouse protection against Streptococcus pyogenes C 203 after oral administration; assay type: functional; details: for ED50: C 203, po, read-out: PD50
[5] = system: Staphylococcus aureus; experiment: Minimum inhibitory concentration was evaluated in vitro against Staphylococcus aureus H 228; assay type: functional; in short: as §1
[6] = system: Streptococcus pyogenes; experiment: Compounds were evaluated in vivo for antibacterial activity for mouse protection against Streptococcus pyogenes C 203 after subcutaneous administration; assay type: functional; details: C 203, sc, read-out: PD50
[7] = system: Escherichia coli; experiment: Antibacterial activity in vitro against Escherichia coli Vogel; assay type: functional; in short: as §1
[8] = system: Enterococcus faecalis; experiment: Minimum inhibitory concentration was evaluated in vitro against Enterococcus faecalis MGH-2; assay type: functional; in short: as §1
[9] = system: Pseudomonas aeruginosa; experiment: Minimum inhibitory concentration was evaluated in vitro against Pseudomonas aeruginosa UI-18; assay type: functional; in short: as §1
[10] = system: Klebsiella pneumoniae; experiment: Minimum inhibitory concentration was evaluated in vitro against Klebsiella pneumoniae MGH2; assay type: functional; in short: as §1
[11] = system: Streptococcus pyogenes; experiment: Antibacterial activity measured as mouse protection against Streptococcus pyogenes C 203 after subcutaneous administration; assay type: functional; details: for ED50: Streptococcus pyogenes, C 203, sc, read-out: PD50
[12] = system: Streptococcus pyogenes; experiment: Minimum inhibitory concentration was evaluated in vitro against Streptococcus pyogenes C 203; assay type: functional; in short: as §1
[13] = Clonogenic cytotoxicity against hamster V-79 cells; assay type: functional, Cricetulus griseus, V79
In short: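 Chinese hamster V-79 cells grown overnight, then drug-treated for 3 h at 37 °C. Medium is replaced with fresh medium and cells are incubated 5 days to allow colony formation. IC50 (µg/mL) is the concentration inhibiting colony formation by 50% relative to control.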

[14] = system: Escherichia coli; experiment: Antibacterial activity against Escherichia coli Vogel after subcutaneous administration in mouse; assay type: functional; details: for ED50: Escherichia coli, sc, read-out: PD50
[15] = system: Streptococcus pneumoniae; experiment: Minimum inhibitory concentration was evaluated in vitro against Streptococcus pneumoniae SV-1; assay type: functional; in short: as §1
[16] = organism: Mus musculus; experiment: Compounds were evaluated for phototoxicity in mouse and phototoxicity no-effect dose was reported; assay type: functional
In short: (§2)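 Depilated female CD-1 mice, five per dose plus controls. Animals are dosed orally and then exposed daily to UV-A (320–400 nm) for 3 h, for up to 4 days or until a definite positive response. Redness or erythema relative to controls, read 24 h after irradiation, counts as positive. Reported as the highest dose with no effect (mg/kg).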

[17] = system: Staphylococcus aureus; experiment: Minimum inhibitory concentration was evaluated in vitro against Staphylococcus aureus UC 76; assay type: functional; in short: as §1
[18] = organism: Mus musculus; experiment: Compounds was evaluated for phototoxicity no-effect dose in mouse; assay type: functional; in short: as §2
[19] = target: DNA gyrase (Escherichia coli, UniProt P0AES4+P0AES6); experiment: Inhibition against DNA gyrase; assay type: protein-complex assay
[20] = organism: Mus musculus; experiment: Compound was evaluated for phototoxicity no-effect dose in mouse; assay type: functional; in short: as §2
[21] = system: Streptococcus pneumoniae; experiment: Antibacterial activity expressed as Minimum inhibitory concentration was evaluated in vitro against Streptococcus pneumoniae SV-1; assay type: functional
In short: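 Standard microtitration broth MIC (μg/mL), averaged from multiple experiments; one of a 10-organism Gram-positive/Gram-negative panel.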

[22] = Enterobacter cloacae, read-out: MIC
[23] = Providencia rettgeri, read-out: MIC
[24] = Staphylococcus aureus, read-out: MIC
[25] = Escherichia coli, read-out: MIC
[26] = Enterococcus faecalis, read-out: MIC
[27] = Pseudomonas aeruginosa, read-out: MIC
[28] = Klebsiella pneumoniae, read-out: MIC
[29] = Streptococcus pyogenes, read-out: MIC

| Structure (SMILES) | MIC [1, 22] [µg/mL] | ED50 [2] [mg/kg] | MIC [3, 23] [µg/mL] | MIC [5, 24] [µg/mL] | MIC [7, 25] [µg/mL] | PD50 [4] [mg/kg] | MIC [12] [µg/mL] | Cytotoxicity [13] [µg/mL] | ED50 [14] [mg/kg] | MIC [15] [µg/mL] | MIC [17] [µg/mL] | MIC [8, 26] [µg/mL] | MIC [9, 27] [µg/mL] | MIC [10, 28] [µg/mL] | ED50 [11] [mg/kg] | IC50 [19] [nM] | MIC [12, 29] [µg/mL] | MIC [17, 24] [µg/mL] | further results |
| --- | --- | --- | --- | --- | --- | --- | --- | --- | --- | --- | --- | --- | --- | --- | --- | --- | --- | --- | --- |
| CCNCC1CCN(c2c(F)cc3c(=O)c(C(=O)O)cn(C4CC4)c3c2F)C1 (stereo not given) [PD-117558] | 0.1 (≈ 0.255 µM) | 4 | 0.2 (≈ 0.511 µM) | 0.025 (≈ 0.0639 µM) | 0.05 (≈ 0.128 µM) |  |  |  |  |  |  |  |  |  |  |  |  |  | ED50 [4]: 1 mg/kg; ED50 [6]: 0.8 mg/kg |
| CN[C@H](C)[C@H]1CCN(c2cc3c(cc2F)c(=O)c(C(=O)O)cn3C2CC2)C1 (mixture of isomers) |  | 7 |  |  |  | 7 | 0.05 | 180 | 1 | 0.05 | 0.05 |  |  |  |  |  |  |  | MIC [1]: 0.2 µg/mL; MIC [8]: 0.1 µg/mL; MIC [9]: 1.6 µg/mL; MIC [10]: 0.4 µg/mL; MIC [3]: 0.8 µg/mL; PD50 [11]: 1 mg/kg; MIC [5]: 0.2 µg/mL; Phototoxicity [16]: 100 mg/kg; MIC [7]: 0.2 µg/mL |
| CN[C@@H](C)[C@@H]1CCN(c2nc3c(cc2F)c(=O)c(C(=O)O)cn3C2CC2)C1 (mixture of isomers) | 0.1 |  | 0.4 | 0.1 | 0.1 | 2 | 0.025 | 130 |  | 0.013 | 0.013 | 0.1 | 1.6 | 0.2 |  |  |  |  | Dose [18]: 18 mg/kg; PD50 [11]: 2 mg/kg |
| C[C@@H](N)[C@H]1CCN(c2nc3c(cc2F)c(=O)c(C(=O)O)cn3C2CC2)C1 (racemic) | 0.05 (≈ 0.139 µM) |  | 0.2 (≈ 0.555 µM) |  | 0.05 (≈ 0.139 µM) | 15 | 0.05 (≈ 0.139 µM) | 84 |  | 0.05 (≈ 0.139 µM) | 0.025 (≈ 0.0694 µM) |  | 0.8 (≈ 2.22 µM) | 0.1 (≈ 0.277 µM) | 5 | 6940 |  |  | MIC [8]: 0.1 µg/mL (≈ 0.277 µM); PD50 [14]: 1 mg/kg; MIC [5]: 0.2 µg/mL (≈ 0.555 µM); Dose [20]: >100 mg/kg |
| CCN[C@@H](C)[C@H]1CCN(c2nc3c(cc2F)c(=O)c(C(=O)O)cn3C2CC2)C1 | 0.8 (≈ 2.06 µM) |  | 3.1 (≈ 7.98 µM) | 0.8 (≈ 2.06 µM) | 0.4 (≈ 1.03 µM) |  |  |  |  |  |  | 0.8 (≈ 2.06 µM) | 6.3 (≈ 16.2 µM) | 0.8 (≈ 2.06 µM) |  |  | 0.4 (≈ 1.03 µM) | 0.4 (≈ 1.03 µM) | ED50 [4]: 12 mg/kg; ED50 [6]: 12 mg/kg; MIC [21]: 0.2 µg/mL (≈ 0.515 µM) |
| NC1CCN(c2cc3c(cc2F)c(=O)c(C(=O)O)cn3C2CC2)C1 (stereo not given) | 0.025 (≈ 0.0754 µM) | 3 |  | 0.2 (≈ 0.604 µM) |  |  |  |  |  |  |  | 0.1 (≈ 0.302 µM) |  | 0.05 (≈ 0.151 µM) |  | 754 | 0.1 (≈ 0.302 µM) | 0.025 (≈ 0.0754 µM) |  |
| NC1CCN(c2nc3c(cc2F)c(=O)c(C(=O)O)cn3C2CC2)C1 (stereo not given) | 0.025 (≈ 0.0752 µM) | 2 | 0.05 (≈ 0.15 µM) | 0.2 (≈ 0.602 µM) | 0.013 (≈ 0.0391 µM) |  |  | 98 | 0.6 |  |  | 0.2 (≈ 0.602 µM) | 0.1 (≈ 0.301 µM) | 0.025 (≈ 0.0752 µM) | 14 | 2260 | 0.2 (≈ 0.602 µM) | 0.013 (≈ 0.0391 µM) | ED50 ([4]; Streptococcus pyogenes): 32 mg/kg; MIC [21]: 0.2 µg/mL (≈ 0.602 µM); Dose [20]: >100 mg/kg |
| CCN[C@H](C)[C@H]1CCN(c2c(F)cc3c(=O)c(C(=O)O)cn(C4CC4)c3c2C(F)(F)F)C1 (racemic) | 0.4 (≈ 0.878 µM) | 5 | 1.6 (≈ 3.51 µM) | 0.05 (≈ 0.11 µM) | 0.8 (≈ 1.76 µM) |  |  |  | 3 |  |  | 0.1 (≈ 0.22 µM) | 6.3 (≈ 13.8 µM) | 1.6 (≈ 3.51 µM) | 0.5 | 1930 | 0.025 (≈ 0.0549 µM) | 0.013 (≈ 0.0285 µM) | ED50 ([4]; Streptococcus pyogenes): 0.7 mg/kg; MIC ([15]; Streptococcus pneumoniae, read-out: MIC): 0.013 µg/mL (≈ 0.0285 µM) |
